What was measured:
Type in all cases: cell-based
[1] = biological target: Transient receptor potential cation channel subfamily V member 1 (Rattus norvegicus) (UniProt O35433); assay: Partial antagonist activity at rat TRPV1 expressed in HEK293 cells assessed as effect on capsaicin-induced inward current at 1 uM by whole-cell patch clamp method (reference value: -327.4 +/- 52.3 pA/pF)
In short: (§1)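 HEK293 cells transiently expressing rat TRPV1 (EGFP cotransfected) were patched in whole-cell mode 1 day post-transfection. Cells were held at −60 mV in Ca2+-containing standard bath (pH 7.4) at ~25 °C. Capsaicin-evoked peak current amplitude was quantified. Sigmoidal curve fitting gave EC50 or IC50 values.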

[2] = biological target: Transient receptor potential cation channel subfamily V member 1 (Rattus norvegicus) (UniProt O35433); assay: (§2) Partial antagonist activity at rat TRPV1 expressed in HEK293 cells assessed as effect on capsaicin current density at 1 uM pretreated for 180 sec followed by capsaicin addition at -60 mV holding potential in presence of extracellular calcium by whole-cell patch-clamp method (reference value: -327.4 +/- 52.3 pA/pF); in short: as §1
[3] = biological target: Transient receptor potential cation channel subfamily V member 1 (Rattus norvegicus) (UniProt O35433); assay: Partial antagonist activity at rat TRPV1 expressed in HEK293 cells assessed as effect on capsaicin-induced inward current at 1 uM by whole-cell patch clamp method (reference value: -7 +/- 2.6 pA/pF); in short: as §1
[4] = biological target: Transient receptor potential cation channel subfamily V member 1 (Rattus norvegicus) (UniProt O35433); assay: Partial antagonist activity at rat TRPV1 expressed in HEK293 cells assessed as inhibition of capsaicin-induced inward current at -60 mV holding potential pretreated for 180 secs prior to capsaicin addition in presence of extracellular calcium by whole-cell patch-clamp method; in short: as §1
[5] = biological target: Transient receptor potential cation channel subfamily V member 1 (Rattus norvegicus) (UniProt O35433); assay: Partial antagonist activity at rat TRPV1 expressed in HEK293 cells assessed as effect on capsaicin-induced inward current at 1 uM by whole-cell patch clamp method (reference value: -[…] +/- […] pA/pF)
[6] = biological target: Transient receptor potential cation channel subfamily V member 1 (Rattus norvegicus) (UniProt O35433); assay: Agonist activity at rat TRPV1 channel expressed in HEK293 cells assessed as induction of maximum channel current at 10 uM at -60 mV holding potential by whole-cell patch-clamp method
In short: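 Rat TRPV1 cDNA and an EGFP reporter were cotransfected into HEK293 cells, with recording 1 day later. Whole-cell voltage clamp was run at room temperature (~25 °C) in standard bath (2 mM CaCl2, pH 7.4) with a KCl/MgATP/EGTA pipette solution. Steps from −100 to +100 mV (100 ms) gave I–V curves. Agonist was applied until desensitization, and peak current was scored. EC50 came from a sigmoidal fit.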

[7] = biological target: Transient receptor potential cation channel subfamily V member 1 (Rattus norvegicus) (UniProt O35433); assay: Partial antagonist activity at rat TRPV1 expressed in HEK293 cells assessed as effect on capsaicin-induced inward current at 1 uM by whole-cell patch clamp method (reference value: -151.2 +/- 33 pA/pF); in short: as §1
[8] = biological target: Transient receptor potential cation channel subfamily V member 1 (Rattus norvegicus) (UniProt O35433); assay: Partial antagonist activity at rat TRPV1 expressed in HEK293 cells assessed as effect on capsaicin-induced inward current at 1 uM by whole-cell patch clamp method (reference value: -480.7 +/- 96.9 pA/pF); in short: as §1
[9] = biological target: Transient receptor potential cation channel subfamily V member 1 (Rattus norvegicus) (UniProt O35433); assay: Partial antagonist activity at rat TRPV1 expressed in HEK293 cells assessed as effect on capsaicin-induced inward current at 1 uM by whole-cell patch clamp method; in short: as §1
[10] = biological target: Transient receptor potential cation channel subfamily V member 1 (Rattus norvegicus) (UniProt O35433); assay: Partial antagonist activity at rat TRPV1 expressed in HEK293 cells assessed as effect on capsaicin-induced inward current at 0.1 uM by whole-cell patch clamp method (reference value: -327.4 +/- 52.3 pA/pF); in short: as §1
[11] = biological target: Transient receptor potential cation channel subfamily V member 1 (Rattus norvegicus) (UniProt O35433); assay: Partial antagonist activity at rat TRPV1 expressed in HEK293 cells assessed as effect on capsaicin-induced inward current at 10 uM by whole-cell patch clamp method (reference value: -327.4 +/- 52.3 pA/pF); in short: as §1
[12] = biological target: Transient receptor potential cation channel subfamily V member 1 (Rattus norvegicus) (UniProt O35433); assay: Partial antagonist activity at rat TRPV1 expressed in HEK293 cells assessed as effect on capsaicin-induced inward current at 10 uM by whole-cell patch clamp method (reference value: -431 +/- 43.1 pA/pF); in short: as §1
[13] = biological target: Transient receptor potential cation channel subfamily V member 1 (Rattus norvegicus) (UniProt O35433); assay: Partial antagonist activity at rat TRPV1 expressed in HEK293 cells assessed as effect on capsaicin-induced inward current at 0.1 uM by whole-cell patch clamp method (reference value: -7 +/- 2.6 pA/pF); in short: as §1
[14] = biological target: Transient receptor potential cation channel subfamily V member 1 (Rattus norvegicus) (UniProt O35433); assay: Partial antagonist activity at rat TRPV1 expressed in HEK293 cells assessed as effect on capsaicin-induced inward current at 0.6 uM by whole-cell patch clamp method (reference value: -7 +/- 2.6 pA/pF); in short: as §1
[15] = biological target: Transient receptor potential cation channel subfamily V member 1 (Rattus norvegicus) (UniProt O35433); assay: Partial antagonist activity at rat TRPV1 expressed in HEK293 cells assessed as effect on capsaicin-induced inward current at 0.1 uM by whole-cell patch clamp method (reference value: -[…] +/- […] pA/pF)
[16] = biological target: Transient receptor potential cation channel subfamily V member 1 (Rattus norvegicus) (UniProt O35433); assay: as §2, with “at 0.1” for “at 1”; in short: as §1
[17] = biological target: Transient receptor potential cation channel subfamily V member 1 (Rattus norvegicus) (UniProt O35433); assay: Partial antagonist activity at rat TRPV1 expressed in HEK293 cells assessed as effect on capsaicin-induced inward current at 10 uM by whole-cell patch clamp method (reference value: -151.2 +/- 33 pA/pF); in short: as §1
[18] = biological target: Transient receptor potential cation channel subfamily V member 1 (Rattus norvegicus) (UniProt O35433); assay: as §2, with “at 0.5” for “at 1”; in short: as §1
[19] = biological target: Transient receptor potential cation channel subfamily V member 1 (Rattus norvegicus) (UniProt O35433); assay: Partial antagonist activity at rat TRPV1 expressed in HEK293 cells assessed as effect on capsaicin current density at 10 uM at -60 mV holding potential in absence of extracellular calcium by whole-cell patch-clamp method (reference value: -2407.7 +/- 850.6 pA)
In short: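 Whole-cell clamp at −60 mV was done on rat TRPV1-transfected HEK293 cells (1 day) using a calcium-free bath (5 mM EGTA, no CaCl2, pH 7.4) at ~25 °C. Capsaicin-evoked peak current was measured.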

[20] = biological target: Transient receptor potential cation channel subfamily V member 1 (Rattus norvegicus) (UniProt O35433); assay: Partial antagonist activity at rat TRPV1 expressed in HEK293 cells assessed as effect on capsaicin-induced inward current at 0.6 uM by whole-cell patch clamp method (reference value: -480.7 +/- 96.9 pA/pF); in short: as §1

Sequence of Transient receptor potential cation channel subfamily V member 1 (Rattus norvegicus) (O35433 whole entry): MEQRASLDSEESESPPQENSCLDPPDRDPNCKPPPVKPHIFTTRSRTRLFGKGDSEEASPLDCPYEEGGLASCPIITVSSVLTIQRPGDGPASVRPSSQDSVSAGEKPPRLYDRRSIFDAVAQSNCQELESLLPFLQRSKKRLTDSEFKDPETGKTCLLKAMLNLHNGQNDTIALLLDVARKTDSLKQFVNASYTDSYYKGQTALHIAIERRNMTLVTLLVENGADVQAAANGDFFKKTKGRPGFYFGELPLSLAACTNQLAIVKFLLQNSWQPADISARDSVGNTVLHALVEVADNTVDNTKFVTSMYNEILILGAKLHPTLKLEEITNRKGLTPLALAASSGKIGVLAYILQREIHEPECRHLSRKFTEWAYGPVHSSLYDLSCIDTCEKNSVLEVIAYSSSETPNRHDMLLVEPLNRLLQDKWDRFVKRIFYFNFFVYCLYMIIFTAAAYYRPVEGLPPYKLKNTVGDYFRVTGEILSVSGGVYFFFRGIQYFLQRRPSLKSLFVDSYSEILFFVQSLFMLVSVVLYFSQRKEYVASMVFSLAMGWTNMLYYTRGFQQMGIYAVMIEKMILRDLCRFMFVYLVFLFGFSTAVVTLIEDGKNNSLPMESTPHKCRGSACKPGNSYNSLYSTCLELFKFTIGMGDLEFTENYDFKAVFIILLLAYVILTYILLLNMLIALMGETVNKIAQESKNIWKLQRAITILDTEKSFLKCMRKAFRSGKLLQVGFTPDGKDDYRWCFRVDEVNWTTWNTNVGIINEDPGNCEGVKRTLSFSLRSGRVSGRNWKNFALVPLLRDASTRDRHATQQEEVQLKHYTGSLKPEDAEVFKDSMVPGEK

- Activity [1]: -195 pA/pF
- Activity [2]: -132 pA/pF
- Activity [3]: -81.7 pA/pF
- inhibition [4]: Dose-dependent effect
- Activity [5]: -370 pA/pF
- Activity [6]: -143 pA/pF
- Activity [7]: -75 pA/pF
- Activity [8]: -296 pA/pF
- Activity [9]: -448 pA/pF
- Activity [10]: -236 pA/pF
- Activity [11]: -160 pA/pF
- Activity [12]: -237 pA/pF
- Activity [13]: -6.4 pA/pF
- Activity [14]: -35.9 pA/pF
- Activity [15]: -492 pA/pF
- Activity [16]: -243 pA/pF
- Activity [17]: -172 pA/pF
- Activity [18]: -143 pA/pF
- Activity [19]: -2400 pA/pF
- Activity [20]: -422 pA/pF
Compound: CN1c2ccccc2C(=O)N2CCc3c([nH]c4ccccc34)C21 (stereo not given)

Source: ChEMBL document CHEMBL3856186, “Partial Activation and Inhibition of TRPV1 Channels by Evodiamine and Rutaecarpine, Two Major Components of the Fruits of Evodia rutaecarpa” (J Nat Prod, 2016)
